Source: PubChem BioAssay
An excerpt weighted towards active compounds, which were near 2.6% of everything screened.
CHT inh: inhibitors of human choline transporter CHT; AID 488975, 2010; B-score at 10 µM; CHT-expressing cells, membrane potential dye, choline response; stronger effect = lower value; High affinity choline transporter 1 (Homo sapiens), Q9GZV3; hit rate 0.86% among 310,000;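 active = B-score over 3 SD under the library average, and starting fluorescence ratio not unusually high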;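 note: choline stimulus applied at its EC90 after an EC20 pre-addition; B-score computed on integrated fluorescence ratio after choline addition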
Target sequence (Q9GZV3 whole entry, looked up): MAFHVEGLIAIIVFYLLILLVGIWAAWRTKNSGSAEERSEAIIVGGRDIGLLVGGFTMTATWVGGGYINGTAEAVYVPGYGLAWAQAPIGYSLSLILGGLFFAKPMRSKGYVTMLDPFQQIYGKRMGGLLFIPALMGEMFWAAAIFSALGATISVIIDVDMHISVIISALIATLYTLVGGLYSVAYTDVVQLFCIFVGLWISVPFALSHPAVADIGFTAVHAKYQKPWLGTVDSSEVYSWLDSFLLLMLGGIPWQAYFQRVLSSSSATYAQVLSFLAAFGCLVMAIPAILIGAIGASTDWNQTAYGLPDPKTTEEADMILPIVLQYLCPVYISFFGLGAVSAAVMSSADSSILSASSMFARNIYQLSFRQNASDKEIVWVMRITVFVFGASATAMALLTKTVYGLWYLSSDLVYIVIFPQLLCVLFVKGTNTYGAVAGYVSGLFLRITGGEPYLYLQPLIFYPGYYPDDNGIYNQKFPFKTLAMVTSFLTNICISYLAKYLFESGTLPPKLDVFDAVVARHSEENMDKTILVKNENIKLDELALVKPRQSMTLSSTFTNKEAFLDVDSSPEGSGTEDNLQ
T cruzi inh: inhibitors of intracellular T. cruzi growth, primary screen, luminescence, NIH3T3 host cells | AID 1885, 2009 | hit rate 1.4% among 300,000 | T. cruzi beta-gal in NIH3T3, 90 h | inhibition, % (concentration not given with the values);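 active = mean inhibition across valid replicates above about 55%, limit read from the data; inconclusive = mean below that limit but half or more replicates reach it; inactive = mean below it, under half of replicates reach it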;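 note: signal also drops with host cell toxicity which is not excluded here; 0% = plate median of DMSO wells and 100% = zero luminescence signal; higher percent means less beta-gal luminescence so fewer parasites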
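Assay system: NIH/3T3 fibroblasts plus reporter T. cruzi. Amount: NIH/3T3 cells, 5,000 per well. Buffer or medium: DMEM, 2% fetal bovine serum. Doses: compound pinned at 50 nL/well, DMSO. Schedule: ≥90 h infection period, 3 h prior cell attachment. Signal: luminescent β-galactosidase signal after 60 min lysis. Read-out: parasite load inhibition, %.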
CHT PAM: CHT positive allosteric modulators, primary screen, cell-based, membrane potential dye, choline EC20; AID 488977, 2010; CHT-expressing cells; stronger effect = higher value; LV-AA mutant CHT in HEK293 cells; High affinity choline transporter 1 (Homo sapiens), Q9GZV3; B-score at 10 µM; hit rate 0.49% among 310,000;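 active = initial fluorescence not abnormally high and integrated response B-score, plate-corrected, over 3 SD above library mean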
PolyA inhibitor: polyadenylation inhibitors in yeast reporter cells, primary screen, luminescence, S. cerevisiae. S. cerevisiae SKY197-pL101 polyadenylation reporter, beta-gal luminescence; efflux-impaired pdr1/pdr3 knockout yeast; score 100 = 6 SD above DMSO. activity score, % at 12 µM. hit rate 0.02% among 300,000;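 active = lowest replicate activity score at least 50, where 100 means six control SD above control mean; inconclusive = lowest score under 50 but half or more replicates reach 50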;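 note: yeast exposed to compound for 9 h at 30 °C; higher score means more reporter readthrough which indicates perturbed polyadenylation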
* = called active by the depositor; i = inactive; ? = inconclusive; nt = no result shown.

SMILES	CHT inh	T cruzi inh	CHT PAM	PolyA inhibitor
O=C1C2CCN(CC2)C12CC2c1ccc(C(F)(F)F)cc1 (stereo not drawn)	i	5	i	-1
COc1ccc(Cn2c(N)c(C(=O)NCc3ccco3)c3nc4ccccc4nc32)cc1OC	i	nt	i	nt
O=C(C[N+]12CCC(CC1)C(CO)C2)c1ccc(Br)cc1 (stereo not drawn)	i	3	i	5
CCN(CC)c1ccc(CN(C)CCc2ccc(OC)c(OC)c2)cc1	i	61*	i	-3
Cn1c(=O)c2c(nc(N/N=C/c3c(O)n(C4CCCCC4)c(=S)[nH]c3=O)n2C)n(C)c1=O	i	2	i	10
CNc1ccc2nc3ccccc3[n+](C)c2c1	i	59*	i	-14
CN1CC=C(/C=C/c2ccc(-c3ccccc3)cc2)CC1	i	70*	i	-5
Brc1ccc(-[n+]2c(-c3ccccc3)cc(-c3ccccc3)cc2-c2ccccc2)cc1	i	35	12*	17
COc1ccccc1CN1CCCC(C(=O)c2ccccc2SC)C1 (stereo not drawn)	i	60*	i	2
Nc1ccccc1-[n+]1c(-c2ccccc2)cc(-c2ccccc2)cc1-c1ccccc1	i	61*	i	-7
NC(N)=N/N=C/c1ccc(N2CCOCC2)cc1	i	28	i	12
CCOC(=O)C(O)(c1ccc(N(CC)C(=O)COc2ccccc2)cc1)C(F)(F)F (stereo not drawn)	i	2	i	-1
CCC(=NCCCN(CC)CC)c1c(O)n(C2CCCCC2)c(=O)[nH]c1=O	i	66*	i	3
Cc1cc([N+](=O)[O-])c2ccccc2[n+]1[O-]	i	79*	i	-6
Cc1[nH]c2ccccc2c1C(=O)CN1CC=C(c2ccccc2)CC1	i	97*	i	-4
CN1c2ccc([N+](=O)[O-])cc2CC2(C(=O)NC(=O)N(c3ccc(Br)cc3)C2=O)C1c1ccccc1 (stereo not drawn)	i	?	i	-15
CCCCCn1c(=O)c(C(=O)Nc2ccccc2S(N)(=O)=O)c(O)c2ccccc21	i	69*	i	1
Cc1ccccc1-[n+]1c(-c2ccccc2)cc(-c2ccccc2)cc1-c1ccccc1	i	41	7.5*	0
CCC(=NCCN1CCOCC1)c1c(O)n(C2CCCCC2)c(=O)[nH]c1=O	i	-6	i	3
CCOC(=O)c1ccc(NC(=O)N2C[C@@H]3C[C@@H](C2)c2cccc(=O)n2C3)cc1	i	-2	i	-13
CCCCn1c(=O)c(C(=O)Nc2ccccc2S(N)(=O)=O)c(O)c2ccccc21	i	-3	i	-21
CC(=O)O[C@@]12CO[C@@H]1C[C@H](O)[C@@]1(C)C(=O)[C@H](O)C3=C(C)[C@@H](OC(=O)[C@H](O)[C@@H](NC(=O)c4ccccc4)c4ccccc4)C[C@@](O)([C@@H](OC(=O)c4ccccc4)C12)C3(C)C (stereo partly drawn)	i	55*	i	-15
Cc1ccc(-c2cc(-c3ccc(C)cc3)[n+](-c3ccc(C(=O)O)cc3)c(-c3ccc(C)cc3)c2)cc1	i	2	i	6
Cc1ccc(C[n+]2c(-c3ccc(C)cc3)cc(-c3ccc(C)cc3)cc2-c2ccc(C)cc2)cc1	i	47	8.7*	13
NC(=O)c1cn(C2OC(CO)C(O)C2O)c2ncnc(N)c12 (stereo not drawn)	i	57*	i	6
SMILES	CHT inh	T cruzi inh	CHT PAM	PolyA inhibitor
COc1ccccc1CN1CCCC(C(=O)c2ccccc2OC)C1 (stereo not drawn)	i	18	i	-1
COc1cc2c(cc1OC)C(C1c3cc4c(cc3CCN1C)OCO4)OC2=O (stereo not drawn)	i	-11	i	-3
COc1ccc2c(c1OC)CN1CCc3cc4c(cc3C1C2)OCO4 (stereo not drawn)	i	58*	i	8
CC1(CCl)CN1S(=O)(=O)c1ccccc1 (stereo not drawn)	i	-10	i	9
O=C(Cc1ccccc1)N1CCN(Cc2ccccc2Cl)CC1	i	8	i	-4
COc1ccc(OC)c(N2C(=O)NC(=O)/C(=C/c3ccc([N+](=O)[O-])s3)C2=O)c1	i	65*	i	-14
O=C(CCc1nnc2ccc(NCc3ccccc3Cl)nn12)N1CCC2(CC1)OCCO2	i	-7	i	-4
CC(=O)O[C@H]1C(=O)[C@@]2(C)C([C@H](OC(=O)c3ccccc3)[C@]3(O)C[C@H](OC(=O)[C@H](O)[C@@H](NC(=O)Cc4ccccc4)c4ccccc4)C(C)=C1C3(C)C)[C@]1(OC(C)=O)CO[C@@H]1C[C@@H]2O (stereo partly drawn)	i	41	i	-22
CC(C)(C)c1cc(OC(=O)Cc2ccccc2)ccc1O	i	?	i	-23
CC1CCC(C(C)C)C(OC(=O)Cn2c(COc3ccccc3)[n+](C)c3ccccc32)C1 (stereo not drawn)	i	73*	i	-18
COc1ccc(/C=N\N=C(N)N)cc1	i	62*	i	1
CC(=O)Nc1ccc(OCCF)cc1	i	-15	i	11
COc1cc(C(=S)N2CCOCC2)cc(OC)c1OC(=O)Cc1ccccc1	-5.1*	-20	i	-2
Clc1ccc(CO/N=C(\Cn2ccnc2)c2ccc(Cl)cc2Cl)c(Cl)c1	i	68*	i	-14
C[C@]12CCC(=O)C[C@H]1CC[C@@H]1[C@@H]2CC[C@]2(C)[C@@H](O)CC[C@@H]12	-5.3*	nt	i	nt
C[n+]1c2ccccc2nc2ccc(NCCO)cc21	i	10	i	-7
COc1cccc(C2(C#N)CCN(C)CC2)c1	i	-6	i	-13
Nc1c(C(=O)NCc2ccco2)c2nc3ccccc3nc2n1CCN1CCCCC1	i	69*	i	0
CC(=O)N1CCC(N2CCCC(C(=O)c3cccc(Cl)c3)C2)CC1 (stereo not drawn)	i	-2	i	-6
Cc1ccc(CN2CCN(Cc3ccccc3)CC2)cc1	i	59*	i	-7
COc1ccc(-[n+]2c(-c3ccccc3)cc(-c3ccc(C)cc3)cc2-c2ccccc2)cc1	i	61*	i	-10
COc1ccc(/C=C/C2=CCN(C)CC2)cc1	i	21	i	5
O=C(O)c1ccc(-[n+]2c(-c3ccccc3)cc(-c3ccccc3)cc2-c2ccccc2)cc1	i	2	i	6
